Data published in PMC11888271 (bioRxiv, 2025).
Where “and” joins values, the source holds several entries; their conditions need not be identical. Equal values may be shown once. Peptide text beside a SMILES is read from it. * marks the point of attachment. Cbz = O=C(OCc1ccccc1)*; CH2F = FC*

Tests used:
Format in all cases: biochemical
[1] = biological target: T1, caspase-4 (Homo sapiens, UniProt P49662); test: In vitro inhibition assay, caspase-4
T1 sequence (P49662 81-270 limits assumed): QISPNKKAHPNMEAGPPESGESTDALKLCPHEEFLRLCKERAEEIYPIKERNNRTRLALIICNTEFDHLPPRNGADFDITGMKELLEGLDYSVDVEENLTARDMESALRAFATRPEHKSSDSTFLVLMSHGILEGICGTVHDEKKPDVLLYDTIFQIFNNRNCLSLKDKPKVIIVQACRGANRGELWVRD
T1 sequence (P49662 290-377 limits assumed): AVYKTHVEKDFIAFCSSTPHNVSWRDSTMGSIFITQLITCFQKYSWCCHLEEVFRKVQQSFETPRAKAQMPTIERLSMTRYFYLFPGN
Summary of the method: (§1)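 Recombinant caspase at 0.25 activity units/µL in pH 7 PIPES buffer (100 mM NaCl, 10 mM DTT, 1 mM EDTA, 0.1% CHAPS, 10% sucrose). Saturating AMC substrate: Ac-WEHD 200 µM (caspase-1, -5) or 1000 µM (-4, -11); Ac-DEVD 100 µM (-3, -6, -7), or 25 µM for -3/-7 with a pan-caspase FMK inhibitor. Fluorescence read every 5 min. Background-subtracted linear rates normalised to no-inhibitor; three runs pooled and fitted to Y=100/(1+X/IC50).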

[2] = biological target: T2, caspase-9 (Homo sapiens, UniProt P55211); test: In vitro inhibition assay, caspase-9; settings: IC50, caspase-9 (different preparation), 1 activity unit/μL, 200 μM Ac-LEHD-AMC substrate
T2 sequence (P55211 1-315 limits assumed): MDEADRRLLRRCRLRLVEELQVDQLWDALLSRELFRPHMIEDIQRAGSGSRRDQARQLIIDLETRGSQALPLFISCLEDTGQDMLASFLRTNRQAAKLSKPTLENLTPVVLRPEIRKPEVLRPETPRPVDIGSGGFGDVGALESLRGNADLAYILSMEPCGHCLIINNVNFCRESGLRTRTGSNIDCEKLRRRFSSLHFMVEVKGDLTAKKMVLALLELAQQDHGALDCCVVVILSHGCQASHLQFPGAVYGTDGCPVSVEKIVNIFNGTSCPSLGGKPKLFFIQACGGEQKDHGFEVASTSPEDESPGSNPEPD
T2 sequence (P55211 331-416 limits assumed): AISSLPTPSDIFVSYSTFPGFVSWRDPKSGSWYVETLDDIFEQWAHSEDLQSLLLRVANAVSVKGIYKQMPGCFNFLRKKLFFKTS

[3] = biological target: caspase-8 (Homo sapiens, UniProt Q14790); test: In vitro inhibition assay, caspase-8; settings: IC50, caspase-8, 0.25 activity units/μL, 200 μM Ac-LEHD-AMC substrate
[4] = biological target: T3, caspase-11 (Mus musculus, UniProt P70343); test: In vitro inhibition assay, caspase-11
T3 sequence (P70343 81-266 limits assumed): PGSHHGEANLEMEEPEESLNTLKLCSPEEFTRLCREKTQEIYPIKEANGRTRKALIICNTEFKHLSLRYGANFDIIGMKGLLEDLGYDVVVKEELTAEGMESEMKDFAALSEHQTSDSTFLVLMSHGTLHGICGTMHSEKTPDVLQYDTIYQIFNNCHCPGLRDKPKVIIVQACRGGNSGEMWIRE
T3 sequence (P70343 286-373 limits assumed): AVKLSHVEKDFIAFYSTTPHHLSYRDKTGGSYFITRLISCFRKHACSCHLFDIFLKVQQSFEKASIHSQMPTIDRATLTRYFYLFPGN
Summary of the method: as §1

[5] = biological target: T4, caspase-3 (Homo sapiens, UniProt P42574); test: In vitro inhibition assay, caspase-3
T4 sequence (P42574 29-175 limits assumed): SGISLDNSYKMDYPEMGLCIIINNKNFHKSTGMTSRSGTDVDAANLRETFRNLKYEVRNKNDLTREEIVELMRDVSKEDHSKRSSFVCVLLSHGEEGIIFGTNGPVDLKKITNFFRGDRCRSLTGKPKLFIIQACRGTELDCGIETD
T4 sequence (P42574 176-277 limits assumed): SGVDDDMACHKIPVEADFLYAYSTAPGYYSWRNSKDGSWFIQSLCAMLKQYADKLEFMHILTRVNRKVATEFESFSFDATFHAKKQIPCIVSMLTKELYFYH
Summary of the method: as §1

[6] = biological target: T5, caspase-1 (Homo sapiens, UniProt P29466); test: In vitro inhibition assay, caspase-1
T5 sequence (P29466 120-297 limits assumed): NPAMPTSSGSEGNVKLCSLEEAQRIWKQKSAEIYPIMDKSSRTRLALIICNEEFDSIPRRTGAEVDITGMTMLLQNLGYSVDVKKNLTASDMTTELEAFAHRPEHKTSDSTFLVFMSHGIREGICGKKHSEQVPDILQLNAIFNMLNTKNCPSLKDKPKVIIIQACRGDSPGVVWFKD
T5 sequence (P29466 317-404 limits assumed): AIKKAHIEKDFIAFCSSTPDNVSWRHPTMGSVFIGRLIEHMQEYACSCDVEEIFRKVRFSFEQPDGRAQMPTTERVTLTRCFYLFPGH
Summary of the method: as §1

[7] = biological target: T6, caspase-5 (Homo sapiens, UniProt P51878); test: In vitro inhibition assay, caspase-5
T6 sequence (P51878 137-327 limits assumed): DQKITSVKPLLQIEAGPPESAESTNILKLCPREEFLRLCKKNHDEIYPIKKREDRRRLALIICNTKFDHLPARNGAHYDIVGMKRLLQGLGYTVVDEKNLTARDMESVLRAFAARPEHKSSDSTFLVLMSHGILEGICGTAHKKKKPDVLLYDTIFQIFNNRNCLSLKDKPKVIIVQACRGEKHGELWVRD
T6 sequence (P51878 347-434 limits assumed): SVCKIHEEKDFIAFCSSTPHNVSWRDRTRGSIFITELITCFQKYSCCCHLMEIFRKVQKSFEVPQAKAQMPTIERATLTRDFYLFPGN
Summary of the method: as §1

[8] = biological target: T7, caspase-10 (Homo sapiens, UniProt Q92851); test: In vitro inhibition assay, caspase-10; settings: IC50, caspase-10, 0.25 activity units/μL, 200 μM Ac-LEHD-AMC substrate
T7 sequence (Q92851 220-415 limits assumed): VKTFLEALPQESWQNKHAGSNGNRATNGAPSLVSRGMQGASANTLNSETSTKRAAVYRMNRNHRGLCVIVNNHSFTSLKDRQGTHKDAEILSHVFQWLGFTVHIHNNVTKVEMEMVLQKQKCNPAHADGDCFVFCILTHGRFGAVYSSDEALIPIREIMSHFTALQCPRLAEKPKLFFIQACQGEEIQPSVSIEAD
T7 sequence (Q92851 416-521 limits assumed): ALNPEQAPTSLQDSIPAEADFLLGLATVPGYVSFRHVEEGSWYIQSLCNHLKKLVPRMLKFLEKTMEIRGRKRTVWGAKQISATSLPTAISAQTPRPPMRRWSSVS

[9] = biological target: T8, caspase-7 (Homo sapiens, UniProt P55210); test: In vitro inhibition assay, caspase-7
T8 sequence (P55210 24-198 limits assumed): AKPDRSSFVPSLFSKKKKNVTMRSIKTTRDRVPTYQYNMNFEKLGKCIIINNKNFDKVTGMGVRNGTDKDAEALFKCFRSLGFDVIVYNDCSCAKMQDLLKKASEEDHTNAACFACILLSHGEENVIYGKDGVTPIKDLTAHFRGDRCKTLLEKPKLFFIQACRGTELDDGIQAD
T8 sequence (P55210 207-303 limits assumed): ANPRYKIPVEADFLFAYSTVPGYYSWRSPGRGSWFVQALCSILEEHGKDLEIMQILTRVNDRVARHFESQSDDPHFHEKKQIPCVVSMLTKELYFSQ
Summary of the method: as §1

[10] = biological target: T9, caspase-6 (Homo sapiens, UniProt P55212); test: In vitro inhibition assay, caspase-6
T9 sequence (P55212 24-179 limits assumed): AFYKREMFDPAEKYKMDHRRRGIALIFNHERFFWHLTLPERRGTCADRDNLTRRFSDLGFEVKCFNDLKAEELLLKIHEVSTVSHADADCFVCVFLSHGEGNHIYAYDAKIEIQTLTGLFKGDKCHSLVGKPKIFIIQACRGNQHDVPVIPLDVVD
T9 sequence (P55212 194-293 limits assumed): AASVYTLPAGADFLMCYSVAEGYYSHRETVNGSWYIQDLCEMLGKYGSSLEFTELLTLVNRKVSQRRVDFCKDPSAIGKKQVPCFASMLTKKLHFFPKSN
Summary of the method: as §1

Sequence of caspase-8 (Q14790 217-374 limits assumed): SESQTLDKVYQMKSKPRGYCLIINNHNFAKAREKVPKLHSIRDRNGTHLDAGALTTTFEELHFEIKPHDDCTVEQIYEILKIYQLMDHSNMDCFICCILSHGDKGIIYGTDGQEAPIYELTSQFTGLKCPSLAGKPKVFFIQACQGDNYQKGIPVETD
Sequence of caspase-8 (Q14790 385-479 limits assumed): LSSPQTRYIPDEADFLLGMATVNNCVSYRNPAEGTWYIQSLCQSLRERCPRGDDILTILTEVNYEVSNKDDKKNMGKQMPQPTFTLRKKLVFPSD

IC50 [1]	IC50 [2]	IC50 [3]	IC50 [4]	IC50 [5]	IC50 [6]	IC50 [7]	IC50 [8]	IC50 [9]	IC50 [10]	Structure (SMILES)
30.1 ± 2.67 µM	4 µM and 4.01 µM	1 µM and 1.02 µM	81 ± 2.77 µM	> 100 µM	0.53 ± 0.09 µM	19.5 ± 1.37 µM	42 µM and 42.3 µM	> 100 µM	> 100 µM	CCO[C@@H]1OC(=O)C[C@@H]1NC(=O)[C@@H]1CCCN1C(=O)[C@@H](NC(=O)c1ccc(N)c(Cl)c1)C(C)(C)C [VX-765, (S)-1-((S)-2-{[1-(4-amino-3-chloro-phenyl)-methanoyl]-amino}-3,3-dimethyl-butanoyl)-pyrrolidine-2-carboxylic acid ((2R,3S)-2-ethoxy-5-oxo-tetrahydro-furan-3-yl)-amide]
–	3.7 µM and 3.65 µM	0.35 ± 0.1 µM	–	1.88 ± 0.26 µM	5.72 ± 0.47 µM	19.9 ± 1.19 µM	5.76 ± 1.1 µM	2.63 ± 0.54 µM	0.06 ± 0.04 µM	CC[C@H](C)[C@H](NC(=O)OCc1ccccc1)C(=O)N[C@@H](CCC(=O)OC)C(=O)N[C@H](C(=O)N[C@@H](CC(=O)OC)C(=O)CF)[C@@H](C)O [z-IETD-FMK] (Cbz-IE(OMe)TD(OMe)-CH2F)
–	1.5 µM and 1.58 µM	0.07 ± 0.01 µM	–	1.07 ± 0.18 µM	0.82 ± 0.13 µM	2.31 ± 0.31 µM	3.59 ± 1.27 µM	3.9 ± 0.29 µM	0.11 ± 0.06 µM	COC(=O)CC[C@H](NC(=O)[C@H](CC(C)C)NC(=O)OCc1ccccc1)C(=O)N[C@@H](Cc1c[nH]cn1)C(=O)N[C@@H](CC(=O)OC)C(=O)CF [z-LEHD-FMK] (Cbz-LE(OMe)HD(OMe)-CH2F)
